Experiments:
Assay type in all cases: functional
[1] = Growth inhibition of human OVCAR4 cells; conditions: for GI50 / TGI: OVCAR-4; for CC50: OVCAR-4, read-out: LC50 (the source's name)
NCI-H322M = assay: Growth inhibition of human NCI-H322M cells; conditions: for CC50: read-out: LC50 (the source's name)
NCI-H226 = assay: Growth inhibition of human NCI-H226 cells; conditions: for CC50: read-out: LC50 (the source's name)
IGROV-1 = assay: Growth inhibition of human IGROV1 cells
SR = assay: Growth inhibition of human SR cells; conditions: for CC50: read-out: LC50 (the source's name)
[2] = Growth inhibition of human OVCAR8 cells; conditions: for GI50 / TGI: OVCAR-8; for CC50: OVCAR-8, read-out: LC50 (the source's name)
[3] = Cytotoxicity against human renal cancer cells assessed as cell growth at 10 uM relative to control; conditions: Cancer cell lines, read-out: Activity
How it was run: (§1)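 Single-concentration screen against a panel of human cancer cell lines. Each value is the mean percent growth across the cell lines of that tumour subpanel.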

[4] = Cytotoxicity against human colon cancer cells assessed as cell growth at 10 uM relative to control; conditions: Cancer cell lines, read-out: Activity; how it was run: as §1
[5] = Growth inhibition of human NCI-ADR-RES cells
SW-620 = assay: Growth inhibition of human SW620 cells
[6] = Growth inhibition of human MOLT4 cells; conditions: for GI50 / TGI: MOLT-4; for CC50: MOLT-4, read-out: LC50 (the source's name)
[7] = Cytotoxicity against human leukemia cells assessed as cell growth at 10 uM relative to control; conditions: read-out: Activity; how it was run: as §1
786-0 = assay: Growth inhibition of human 786-0 cells; conditions: for CC50: read-out: LC50 (the source's name)
[8] = Growth inhibition of human SF295 cells; conditions: SF-295
SF-268 = assay: Growth inhibition of human SF268 cells
[9] = Growth inhibition of human UACC62 cells; conditions: UACC-62
[10] = Cytotoxicity against human prostate cancer cells assessed as cell growth at 10 uM relative to control; conditions: Cancer cell lines, read-out: Activity; how it was run: as §1
SK-MEL-28 = assay: Growth inhibition of human SK-MEL-28 cells
[11] = Growth inhibition of human HCC2998 cells; conditions: HCC 2998
K562 = assay: Growth inhibition of human K562 cells; conditions: for CC50: read-out: LC50 (the source's name)
MDA-MB-435 = assay: Growth inhibition of human MDA-MB-435 cells; conditions: for CC50: read-out: LC50 (the source's name)
DU-145 = assay: Growth inhibition of human DU145 cells; conditions: for CC50: read-out: LC50 (the source's name)
[12] = Growth inhibition of human SF539 cells
[13] = Growth inhibition of human HOP92 cells; conditions: for GI50 / TGI: HOP-92; for CC50: HOP-92, read-out: LC50 (the source's name)
PC-3 = assay: Growth inhibition of human PC3 cells; conditions: for CC50: read-out: LC50 (the source's name)
[14] = Cytotoxicity against human CNSC cells assessed as cell growth at 10 uM relative to control; conditions: read-out: Activity; how it was run: as §1
[15] = Cytotoxicity against human ovarian cancer cells assessed as cell growth at 10 uM relative to control; conditions: Cancer cell lines, read-out: Activity; how it was run: as §1
COLO 205 = assay: Growth inhibition of human COLO205 cells; conditions: for CC50: read-out: LC50 (the source's name)
MDA-MB-468 = assay: Growth inhibition of human MDA-MB-468 cells; conditions: for CC50: read-out: LC50 (the source's name)
MDA-MB-231 = assay: Growth inhibition of human MDA-MB-231 cells; conditions: for CC50: read-out: LC50 (the source's name)
SN12C = assay: Growth inhibition of human SN12C cells; conditions: for CC50: read-out: LC50 (the source's name)
A549 = assay: Growth inhibition of human A549/ATCC cells; conditions: for CC50: read-out: LC50 (the source's name)
[16] = Growth inhibition of human UACC257 cells; conditions: for GI50 / TGI: UACC-257; for CC50: UACC-257, read-out: LC50 (the source's name)
[17] = Growth inhibition of human OVCAR5 cells; conditions: OVCAR-5
ACHN = assay: Growth inhibition of human ACHN cells
HCT-116 = assay: Growth inhibition of human HCT116 cells
CCRF-CEM = assay: Growth inhibition of human CCRF-CEM cells; conditions: for CC50: read-out: LC50 (the source's name)
[18] = Growth inhibition of human RXF393 cells
[19] = read-out: LC50 (the source's name)

## CC(C)C[C@H](NC(=O)CCn1ccc2ccccc2c1=O)B(O)O
[1]
  GI50: 17 µM
  TGI: > 100 µM
  CC50: > 100 µM
NCI-H322M
  GI50: 76.8 µM
  TGI: > 100 µM
  CC50: > 100 µM
NCI-H226
  GI50: 1.47 µM
  TGI: 3.24 µM
  CC50: 7.15 µM
IGROV-1
  GI50: 12.3 µM
  LC50: > 100 µM
  TGI: > 100 µM
SR
  GI50: 1.7 µM
  TGI: 28.9 µM
  CC50: > 100 µM
[2]
  GI50: 15.3 µM
  TGI: > 100 µM
  CC50: > 100 µM
[3]
  growth at 10 µM: 32.3%
[4]
  growth at 10 µM: 45.1%
[5]
  GI50: 67.1 µM
  LC50: > 100 µM
  TGI: > 100 µM
SW-620
  GI50: 3 µM
  LC50: 93.4 µM
  TGI: 12 µM
[6]
  GI50: 1.28 µM
  TGI: 5.94 µM
  CC50: > 100 µM
[7]
  growth at 10 µM: 21.1%
786-0
  GI50: 4.76 µM
  TGI: > 100 µM
  CC50: > 100 µM
[8]
  GI50: 3.78 µM
  LC50: 83.3 µM
  TGI: 19.6 µM
SF-268
  GI50: 5.69 µM
  LC50: > 100 µM
  TGI: 30.4 µM
[9]
  GI50: 4.29 µM
  LC50 (concentration killing 50% of cells): > 100 µM
  TGI: 24.9 µM
[10]
  growth at 10 µM: 57.8%
SK-MEL-28
  GI50: 3.27 µM
  TGI: > 100 µM
SK-MEL-28; [19]
  CC50: > 100 µM
[11]
  GI50: 6.08 µM
  LC50: 66.4 µM
  TGI: 21.3 µM
K562
  GI50: 4.97 µM
  TGI: > 100 µM
  CC50: > 100 µM
MDA-MB-435
  GI50: 1.27 µM
  TGI: 2.81 µM
  CC50: 6.24 µM
DU-145
  GI50: 9.13 µM
  TGI: > 100 µM
  CC50: > 100 µM
[12]; SF-539
  GI50: 1.61 µM
  TGI: 5.62 µM
[12]; SF-539, read-out: LC50 (the source's name)
  CC50: > 100 µM
[13]
  GI50: 10.9 µM
  TGI: 67.1 µM
  CC50: > 100 µM
PC-3
  GI50: 5.77 µM
  TGI: > 100 µM
  CC50: > 100 µM
[14]
  growth at 10 µM: 52%
[15]
  growth at 10 µM: 73.1%
COLO 205
  GI50: 5.06 µM
  TGI: > 100 µM
  CC50: > 100 µM
MDA-MB-468
  GI50: 1.38 µM
  TGI: 7.08 µM
  CC50: > 100 µM
MDA-MB-231
  GI50: 9.45 µM
  TGI: 59.3 µM
  CC50: > 100 µM
SN12C
  GI50: 11.2 µM
  TGI: 55.4 µM
  CC50: > 100 µM
A549
  GI50: 8.41 µM
  TGI: > 100 µM
  CC50: > 100 µM
[16]
  GI50: 3.68 µM
  TGI: 33.8 µM
  CC50: > 100 µM
[17]
  GI50: 18.8 µM
  LC50: > 100 µM
  TGI: > 100 µM
ACHN
  GI50: 1.75 µM
  TGI: > 100 µM
ACHN; [19]
  CC50: > 100 µM
HCT-116
  GI50: 1.55 µM
  LC50: > 100 µM
  TGI: 19.8 µM
CCRF-CEM
  GI50: 2.02 µM
  TGI: 25.4 µM
  CC50: > 100 µM

## CC(C)C[C@H](NC(=O)Cn1ccc2ccc(Br)cc2c1=O)B(O)O
[1]
  GI50: 4.94 µM
  TGI: > 100 µM
  CC50: > 100 µM
NCI-H322M
  GI50: > 100 µM
  TGI: > 100 µM
  CC50: > 100 µM
NCI-H226
  GI50: 0.47 µM
  TGI: 1.84 µM
  CC50: 5.39 µM
IGROV-1
  GI50: 6.16 µM
  LC50: > 100 µM
  TGI: 46.9 µM
[18]; RXF 393
  GI50: 0.43 µM
  TGI: 1.77 µM
[18]; RXF 393, read-out: LC50 (the source's name)
  CC50: 5.99 µM
SR
  GI50: 0.27 µM
  TGI: 12.2 µM
  CC50: > 100 µM
[2]
  GI50: 3.53 µM
  TGI: > 100 µM
  CC50: > 100 µM
[3]
  growth at 10 µM: -8.89%
[4]
  growth at 10 µM: 3.27%
[5]
  GI50: 21.5 µM
  LC50: > 100 µM
  TGI: > 100 µM
SW-620
  GI50: 0.46 µM
  LC50: > 100 µM
  TGI: 8.19 µM
[6]
  GI50: 0.3 µM
  TGI: 1.57 µM
  CC50: > 100 µM
[7]
  growth at 10 µM: 0.57%
786-0
  GI50: 4.06 µM
  TGI: > 100 µM
  CC50: > 100 µM
[8]
  GI50: 2.03 µM
  LC50: 86.4 µM
  TGI: 15.9 µM
SF-268
  GI50: 3.76 µM
  LC50: > 100 µM
  TGI: 31.9 µM
[9]
  GI50: 1.86 µM
  LC50 (concentration killing 50% of cells): 97 µM
  TGI: 10.4 µM
[10]
  growth at 10 µM: 42.9%
[11]
  GI50: 2.46 µM
  LC50: 31.4 µM
  TGI: 6.37 µM
K562
  GI50: 3.15 µM
  TGI: > 100 µM
  CC50: > 100 µM
MDA-MB-435
  GI50: 0.33 µM
  TGI: 1.29 µM
  CC50: 5.88 µM
DU-145
  GI50: 6.05 µM
  TGI: > 100 µM
  CC50: > 100 µM
[13]
  GI50: 2.56 µM
  TGI: 8.7 µM
  CC50: > 100 µM
PC-3
  GI50: 6.31 µM
  TGI: > 100 µM
  CC50: > 100 µM
[14]
  growth at 10 µM: 24.3%
[15]
  growth at 10 µM: 37.5%
COLO 205
  GI50: 2.83 µM
  TGI: > 100 µM
  CC50: > 100 µM
MDA-MB-468
  GI50: 0.3 µM
  TGI: 1.1 µM
  CC50: > 100 µM
MDA-MB-231
  GI50: 3.18 µM
  TGI: 19.8 µM
  CC50: > 100 µM
SN12C
  GI50: 3.52 µM
  TGI: 55.2 µM
  CC50: > 100 µM
A549
  GI50: 4.58 µM
  TGI: > 100 µM
  CC50: > 100 µM
[16]
  GI50: 0.94 µM
  TGI: 4.51 µM
  CC50: > 100 µM
HCT-116
  GI50: 0.6 µM
  LC50: 95.8 µM
  TGI: 3.57 µM
CCRF-CEM
  GI50: 0.44 µM
  TGI: > 100 µM
  CC50: > 100 µM

Source: ChEMBL document CHEMBL3286129, “Optimization of peptidomimetic boronates bearing a P3 bicyclic scaffold as proteasome inhibitors” (Eur J Med Chem, 2014)
